Assay results taken from publication PMC8828683 (Stem Cell Reports, 2022).

How the values were obtained:
WA09/H9 ESC [1] = assay: Cells with <2N DNA by FACS of permeabilized cells stained with PI; type: cell-based, human; settings: read-out: IC50 DNA (50% of cells with <2N DNA); WA09/H9 ESC
Procedure, shortened: (§1)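 Cells were exposed to a range of test compound concentrations alongside vehicle (DMSO) controls. They were then permeabilized, stained with propidium iodide, and DNA content was read by flow cytometry. IC50 is the concentration at which 50% of cells hold <2N DNA, from 3 independent repetitions with SEM. Line averages and differentiated/pluripotent ratios are derived from these IC50s. NTERA-2 was also run as a time course at 5 μM, normalized to vehicle at each time point.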

[2] = test system: HFF-1 normal skin fibroblast; assay: Cellular ATP level; type: cell-based, human; settings: read-out: IC50 ATP
Procedure, shortened: (§2)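 Cellular ATP was measured with a CellTiter-Glo luminescence viability assay after exposure to a concentration range of test compound. IC50 is the average of three independent assays. Mean IC50s across differentiated or human pluripotent lines, and their ratio, are derived from the per-line values.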

GCT27D.C1 ECC [3] = assay: Cells with <2N DNA by FACS of permeabilized cells stained with PI; type: cell-based, human
Procedure, shortened: as §1

TERA-2 ECC [4] = assay: Live cells / PCD by FACS of nonpermeabilized cells stained with annexin-V and PI; type: cell-based, human; settings: read-out: IC50 Live Cells, 4 days
Procedure, shortened: (§3)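 Cells were seeded so that vehicle wells stayed subconfluent, then treated with a range of test compound concentrations for 4 days. Without permeabilization, they were stained with annexin-V-FITC and propidium iodide and analysed by flow cytometry. Double-negative cells (Q3) were scored as live and Q1+Q2 as programmed death. Vehicle was set to 100% viable and 0% dead. Results are the mean of three independent assays with SEM; group averages and ratios are derived from the IC50s.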

H108 fibroblasts = assay: Immunoblotting of total cell extracts; type: cell-based, human
Procedure, shortened: (§4)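 Cells were cultured with 2.5 μM test compound for up to 96 h, and attached plus unattached cells were pooled. Whole-cell RIPA lysates were run on 4–12% Bis-Tris gels, transferred to nitrocellulose and blocked in 5% milk/TBS. Primary antibodies went on overnight at 4°C, followed by infrared secondary antibodies and imager quantitation. Each blot carried untreated U2OS as a shared standard, with Ponceau-S histones for normalization and lighter exposures for quantitation. Adriamycin for 24 h (NTERA-2 1 μM, H108 2 μM) served as a DNA-break control.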

WA09/H9 ESC [5] = assay: Live cells / PCD by FACS of nonpermeabilized cells stained with annexin-V and PI; type: cell-based, human; settings: read-out: IC50 Live Cells
Procedure, shortened: as §3

GCT27D.C1 ECC [6] = assay: as above; type: cell-based, human; settings: read-out: IC50 Live Cells, 4 days
Procedure, shortened: as §3

human pluripotent cells = assay: DNA loss; type: cell-based
Procedure, shortened: as §1

[7] = test system: human pluripotent cells (ESC, iPSC, ECC lines); assay: PCD / live cell loss; type: cell-based; settings: ratio of average IC50
Procedure, shortened: as §3

[8] = test system: HBEC normal lung epithelial; assay: Cells with <2N DNA by FACS of permeabilized cells stained with PI; type: cell-based, human; settings: read-out: IC50 DNA (50% of cells with <2N DNA)
Procedure, shortened: as §1

TERA-2 ECC [9] = assay: Cellular ATP level; type: cell-based, human; settings: read-out: IC50 ATP
Procedure, shortened: as §2

[10] = test system: human pluripotent cells (ESCs, iPSCs, ECCs); assay: ATP loss, summary over pluripotent cell lines; type: cell-based
Procedure, shortened: as §2

NTERA-2 ECC [11] = assay: Cellular ATP level; type: cell-based, human; settings: read-out: IC50 ATP
Procedure, shortened: as §2

[12] = test system: HBEC normal lung epithelial; assay: Live cells / PCD by FACS of nonpermeabilized cells stained with annexin-V and PI; type: cell-based, human; settings: read-out: IC50 Live Cells
Procedure, shortened: as §3

NTERA-2 ECCs = assay: Immunoblotting of total cell extracts; type: cell-based, human
Procedure, shortened: as §4

[13] = test system: H108 normal skin fibroblast; assay: Cellular ATP level; type: cell-based, human; settings: read-out: IC50 ATP
Procedure, shortened: as §2

[14] = test system: Mouse Gmnn(fl/fl);ER-Cre/+ ESCs; assay: Cellular DNA content by FACS of permeabilized cells stained with PI; type: cell-based
Procedure, shortened: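 Mouse Gmnn(fl/fl);ER-Cre/+ embryonic stem cells were grown with 3 μM test compound (from a 20 mM DMSO stock) or DMSO vehicle for the indicated times. Attached and unattached cells were pooled, permeabilized and stained with propidium iodide. DNA content was measured by flow cytometry, scoring the fraction of cells with <2N DNA.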

[15] = test system: VeroE6 normal kidney epithelial; assay: Live cells / PCD by FACS of nonpermeabilized cells stained with annexin-V and PI; type: cell-based, monkey; settings: read-out: IC50 Live Cells (PCD)
Procedure, shortened: as §3

[16] = test system: HBEC normal lung epithelial; assay: Cellular ATP level; type: cell-based, human; settings: read-out: IC50 ATP
Procedure, shortened: as §2

[17] = test system: H108 normal skin fibroblast; assay: Live cells / PCD by FACS of nonpermeabilized cells stained with annexin-V and PI; type: cell-based, human; settings: read-out: IC50 Live Cells; H108, 4 days
Procedure, shortened: as §3

[18] = test system: VeroE6 normal kidney epithelial; assay: Cellular ATP level; type: cell-based, monkey; settings: read-out: IC50 ATP
Procedure, shortened: as §2

NTERA-2 ECC [19] = assay: Live cells / PCD by FACS of nonpermeabilized cells stained with annexin-V and PI; type: cell-based, human; settings: read-out: IC50 Live Cells; NTERA-2 ECC, 4 days
Procedure, shortened: as §3

SCUi24 iPSC = assay: as above; type: cell-based, human; settings: read-out: IC50 Live Cells
Procedure, shortened: as §3

[20] = test system: HFF-1 normal skin fibroblast; assay: as above; type: cell-based, human; settings: read-out: IC50 Live Cells; HFF-1
Procedure, shortened: as §3

[21] = H108, 2.5 μM WX8, normalized to histones
[22] = H108 fibroblasts, 2.5 μM WX8 or 2 μM Adriamycin 24 h
[23] = NTERA-2, 2.5 μM WX8, normalized to histones

C(=N\Nc1nc(Nc2ccccc2)nc(N2CCOCC2)n1)/c1c[nH]c2ccccc12 [WX8]
IC50 (WA09/H9 ESC [1]): 5 µM | IC50 [2]: 28 µM | Range of sensitivity to WX8-induced cell death (DNA loss), H108/GCT27DC1 (GCT27D.C1 ECC [3]; ratio differentiated/pluripotent): 700 fold | IC50 (GCT27D.C1 ECC [3]; read-out: IC50 DNA (50% of cells with <2N DNA), GCT27D.C1 ECC): 0.2 µM | IC50 (TERA-2 ECC [4]): 5 µM | Accumulation of p62 protein (H108 fibroblasts; [21]): 13 fold | Accumulation of total LC3 protein (H108 fibroblasts; [21]): 10 fold | CASP3 cleavage (H108 fibroblasts; [22]): Neither WX8 nor Adriamycin induced cleavage | PARP cleavage (H108 fibroblasts; [22]): Neither WX8 nor Adriamycin induced cleavage | IC50 (WA09/H9 ESC [5]): 2.5 µM | IC50 (GCT27D.C1 ECC [6]): 0.28 µM | Difference in DNA loss, differentiated vs pluripotent cells (human pluripotent cells; ratio of average IC50): 24 fold | IC50 (human pluripotent cells; read-out: IC50 DNA loss, on average, average over human pluripotent cells): 2.8 µM | Difference in the initiation of PCD, differentiated vs pluripotent cells [7]: 35 fold | IC50 [8]: 20 µM | IC50 (TERA-2 ECC [9]): 3 µM | Difference in ATP loss, differentiated vs pluripotent cells ([10]; ratio of average IC50): 13 fold | IC50 ([10]; read-out: IC50 ATP loss, on average, average over human pluripotent cells): 1.2 µM | IC50 (NTERA-2 ECC [11]): 0.48 µM | IC50 [12]: 140 µM | CASP3 cleavage (NTERA-2 ECCs; NTERA-2, 2.5 μM WX8): < 2% | PARP cleavage (NTERA-2 ECCs; NTERA-2, 2.5 μM WX8): 41% | Accumulation of p62 protein (NTERA-2 ECCs; [23]): 9 fold | Accumulation of total LC3 protein (NTERA-2 ECCs; [23]): 4 fold | CASP12 cleavage (NTERA-2 ECCs; NTERA-2, WX8): < 2% | Cleaved CASP7 (NTERA-2 ECCs; NTERA-2, WX8): not detected | IC50 [13]: 15 µM | Cells with <2N DNA ([14]; 3 μM WX8, 72 hr): > 90% | Cells with <2N DNA ([14]; 3 μM WX8, within 32 h): 50% | IC50 [15]: 60 µM | IC50 [16]: 6 µM | IC50 [17]: 50 µM | IC50 [18]: 14 µM | IC50 (NTERA-2 ECC [19]): 1.3 µM | IC50 (SCUi24 iPSC): 2.5 µM | IC50 [20]: 75 µM
